Test results: article PMC11931566 (RSC Medicinal Chemistry, 2025)
Where two headings read alike, the source gives them in different places. Each block holds one molecule with its values, some of them ahead of it.

How the values were obtained:
[1] = system: UO31; assay: GI50 evaluation, UO31 renal cancer; assay type: cell-based, human; conditions: cut-off value of 3 μM
Summary of the method: (§1)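 GI50 determined per human cancer cell line, grouped by tumour type, with a 3 μM cut-off applied. Per-panel average GI50 and range were calculated. Fold change was taken as the ratio of the average GI50 to that of a reference antitumor ether lipid.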

[2] = system: ovarian cancer cell lines; assay: GI50 evaluation, ovarian cancer cell lines; assay type: cell-based, human; conditions: for GI50: Homo sapiens
Summary of the method: as §1

[3] = system: nine melanoma cell lines; assay: GI50 evaluation, melanoma cell lines; assay type: cell-based, human; conditions: for GI50: Homo sapiens
Summary of the method: as §1

[4] = system: 58 cancer cell lines; assay: Spectrum of anticancer activity, 58 cancer cell lines; assay type: cell-based, human; conditions: 10 μM
Summary of the method: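 Spectrum screen over 58 human cancer cell lines covering leukemia, CNS, prostate, breast, lung and other tumour types, run in the NCI-60 screen at the National Cancer Institute. % growth inhibition per line; counts of lines above 50% and above 100% inhibition, plus mean growth inhibition across the 58 lines.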

[5] = system: HCT15; assay: GI50 evaluation, HCT15 colon adenocarcinoma; assay type: cell-based, human; conditions: cut-off value of 3 μM
Summary of the method: as §1

[6] = system: seven colon cancer cell lines; assay: GI50 evaluation, colon cancer cell lines; assay type: cell-based, human; conditions: for GI50: Homo sapiens
Summary of the method: as §1

[7] = system: non-small cell lung cancer cell lines; assay: Cell growth inhibition, panel of nine NSCLC cell lines; assay type: cell-based, human
Summary of the method: as §1

[8] = system: six CNS cancer cell lines; assay: GI50 evaluation, CNS cancer cell lines; assay type: cell-based, human; conditions: for GI50: Homo sapiens
Summary of the method: as §1

[9] = system: ACHN; assay: GI50 evaluation, ACHN renal cancer; assay type: cell-based, human; conditions: cut-off value of 3 μM
Summary of the method: as §1

[10] = system: BAX; assay: Western blot in A549 cells, BAX; assay type: cell-based, human; conditions: 24 h
[11] = system: CDK8; assay: Western blot in A549 cells, CDK8; assay type: cell-based, human; conditions: western blot (Fig. S1)
[12] = system: A549 cells; assay: Cell cycle distribution analysis; assay type: cell-based, human; conditions: 24 h, different concentrations
Summary of the method: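 A549 lung cancer cells were treated with several concentrations of test compound, stained with propidium iodide for DNA content, and analysed by flow cytometry. Fractions in G0/G1, S and G2/M phases were quantified.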

[13] = Selectivity against normal cells, MRC-5; assay type: cell-based, human; conditions: human, MRC-5 normal foetal lung fibroblast cells
[14] = system: normal human foetal lung fibroblast MRC-5 cell line; assay: Selectivity against normal cells, MRC-5; assay type: cell-based; conditions: lung cancer cells rather than normal lung cells (MRC-5)
[15] = system: CDK2; assay: Western blot in A549 cells, CDK2; assay type: cell-based, human; conditions: 24 h
[16] = system: A549 cells; assay: Annexin V-FITC/PI double staining analysis; assay type: cell-based, human; conditions: 48 h, different concentrations
Summary of the method: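 A549 cells were treated with several concentrations of test compound, stained with annexin-V and propidium iodide, and analysed by FACS. Live, early apoptotic, late apoptotic and necrotic populations were quantified as percentages.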

[17] = system: phospho-Rb (p-Rb); assay: Western blot in A549 cells, phospho-Rb; assay type: cell-based, human; conditions: 24 h
[18] = system: CDK6; assay: Western blot in A549 cells, CDK6; assay type: cell-based, human; conditions: 24 h
[19] = system: H322M; assay: Cell growth inhibition; assay type: cell-based; conditions: Homo sapiens, NCI-H322M, read-out: % growth inhibition, H322M
Summary of the method: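 Single-dose screen of non-small cell lung cancer lines (adenocarcinoma, metastatic adenocarcinoma, large cell and squamous carcinoma) with test compound at 10 μM. Read-out is % growth inhibition per cell line. Run as part of the NCI-60 human tumour cell line screen at the National Cancer Institute.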

[20] = system: caspase 8; assay: Western blot in A549 cells, caspase 8; assay type: cell-based, human; conditions: 24 h
[21] = system: eight renal cancer cells; assay: GI50 evaluation, renal cancer cells; assay type: cell-based, human; conditions: for GI50: Homo sapiens
Summary of the method: as §1

[22] = system: CDK4; assay: Western blot in A549 cells, CDK4; assay type: cell-based, human; conditions: 24 h
[23] = system: CDK1; assay: Western blot in A549 cells, CDK1; assay type: cell-based, human; conditions: western blot (Fig. S1)
[24] = system: cyclin D1; assay: Western blot in A549 cells, cyclin D1; assay type: cell-based, human; conditions: 24 h
[25] = system: PARP; assay: Western blot in A549 cells, PARP and cleaved PARP; assay type: cell-based, human; conditions: 24 h
[26] = system: two prostate cancer cell lines; assay: GI50 evaluation, prostate cancer cell lines; assay type: cell-based, human; conditions: for GI50: Homo sapiens, read-out: calculated average GI50, prostate cancer
Summary of the method: as §1

[27] = system: CDK7; assay: Western blot in A549 cells, CDK7; assay type: cell-based, human; conditions: western blot (Fig. S1)
[28] = system: five breast cancer cell lines; assay: GI50 evaluation, breast cancer cell lines; assay type: cell-based, human; conditions: for GI50: Homo sapiens, read-out: calculated average GI50, breast cancer
Summary of the method: as §1

[29] = system: four leukemic cancer cells; assay: GI50 evaluation, leukemic cancer cells; assay type: cell-based, human; conditions: from average GI50
Summary of the method: as §1

[30] = system: COLO205; assay: GI50 evaluation, COLO205 colon cancer; assay type: cell-based; conditions: Homo sapiens, COLO 205, read-out: GI50, COLO205
Summary of the method: as §1

[31] = system: HCC2998; assay: GI50 evaluation, HCC2998 colon cancer; assay type: cell-based; conditions: Homo sapiens, HCC 2998, read-out: GI50, HCC2998
Summary of the method: as §1

[32] = read-out: GI50 range, ovarian cancer
[33] = read-out: calculated average GI50, ovarian cancer
[34] = read-out: calculated average GI50, melanoma
[35] = read-out: calculated average GI50, colon cancer
[36] = Homo sapiens, read-out: GI50 range, non-small cell lung cancer
[37] = Homo sapiens, read-out: calculated average GI50, non-small cell lung cancer
[38] = read-out: GI50 range, CNS cancer
[39] = read-out: calculated average GI50, CNS cancer
[40] = read-out: GI50 range, colon cancer
[41] = read-out: GI50 range, renal cancer
[42] = read-out: calculated average GI50, renal cancer

Structure (SMILES): CCCCCCCCCCCCCCCCCCOc1ccccc1CC(=O)OCC[N+](CC)(CC)CC.[I-] [Compound 8]
GI50 relative to cut-off, UO31 [1]: more than the applied cut-off value
GI50 [28]: 1430 nM
fold increase compared to the potency of edelfosine, breast cancer ([28]; from average GI50): ~47 fold
GI50 [2, 32]: 920 to 7580 nM
GI50 [2, 33]: 2670 nM
GI50 ([3]; read-out: GI50 range, melanoma): 880 to 1900 nM
GI50 [3, 34]: 1330 nM
average fold increase compared to the potency of edelfosine, melanoma ([3]; from average GI50): 29 fold
number of cell lines out of 58 inhibited by more than 50% [4]: 49
number of cell lines out of 58 inhibited by more than 100% [4]: 10
GI50 relative to cut-off, HCT15 [5]: outside the applied cut-off window
GI50 [6, 40]: 1040 to 4390 nM
GI50 [6, 35]: 1880 nM
GI50 [7, 36]: 1100 to 4030 nM
GI50 [7, 37]: 1800 nM
GI50 [8, 38]: 970 to 1620 nM
GI50 [8, 39]: 1350 nM
fold increase compared to the potency of edelfosine, CNS cancer ([8]; from average GI50): more than 15 fold
GI50 relative to cut-off, ACHN [9]: more than the applied cut-off value
average fold increase compared to the potency of edelfosine, leukemia [29]: 13 fold

Structure (SMILES): CCCCCCCCCCCCCCCCCCOCC(COP(=O)([O-])OCC[N+](C)(C)C)OC (centres unmarked) [edelfosine, reference compound]
GI50 [28]: > 67200 nM
GI50 [2, 32]: 6670 to 42300 nM
GI50 [2, 33]: 25200 nM
GI50 [30]: 2650 nM
GI50 [31]: 2380 nM
GI50 ([3]; read-out: GI50 range, melanoma): 15400 to 98400 nM
GI50 [3, 34]: 38700 nM
GI50 [6, 40]: 2380 to 14700 nM
GI50 [6, 35]: 7800 nM
GI50 [21, 41]: 12100 to 72800 nM
GI50 [21, 42]: 25000 nM
GI50 [7, 36]: 7050 to 46800 nM
GI50 [7, 37]: 25200 nM
GI50 [8, 38]: 8750 to 58500 nM
GI50 [8, 39]: 21400 nM
GI50 [26]: > 53600 nM

The next lines start with results.

GI50 relative to cut-off, UO31 [1]: more than the applied cut-off value
GI50 [2, 32]: 1540 to 18200 nM
GI50 [2, 33]: 6280 nM
GI50 ([3]; read-out: GI50 range, melanoma): 1700 to 2790 nM
GI50 [3, 34]: 2070 nM
GI50 relative to cut-off, HCT15 [5]: outside the applied cut-off window
GI50 [6, 35]: 2160 nM
GI50 [7, 36]: 1320 to 5780 nM
GI50 [7, 37]: 2350 nM
GI50 [8, 38]: 1390 to 2930 nM
GI50 [8, 39]: 1920 nM
GI50 relative to cut-off, ACHN [9]: more than the applied cut-off value
Structure (SMILES): CCCCCCCCCCCCCCCCCCOc1ccccc1CC(=O)OCC[N+]1(C)CCCCC1.[I-] [Compound 10]
number of cell lines out of 58 inhibited by more than 50% [4]: 31
number of cell lines out of 58 inhibited by more than 100% [4]: 6

GI50 relative to cut-off, UO31 [1]: more than the applied cut-off value
GI50 [2, 32]: 1520 to 18900 nM
GI50 [2, 33]: 6300 nM
GI50 ([3]; read-out: GI50 range, melanoma): 1630 to 2820 nM
GI50 [3, 34]: 2070 nM
GI50 relative to cut-off, HCT15 [5]: outside the applied cut-off window
GI50 [6, 35]: 2170 nM
GI50 [7, 36]: 1220 to 8220 nM
GI50 [7, 37]: 2670 nM
GI50 [8, 38]: 1260 to 2830 nM
GI50 [8, 39]: 1820 nM
GI50 relative to cut-off, ACHN [9]: more than the applied cut-off value
Structure (SMILES): CCCCCCCCCCCCCCCCCCOc1ccccc1CC(=O)OCC[N+]1(C)CCCC1.[I-] [Compound 9]
number of cell lines out of 58 inhibited by more than 50% [4]: 43
number of cell lines out of 58 inhibited by more than 100% [4]: 3

GI50 [2, 32]: 650 to 9840 nM
GI50 [2, 33]: 2640 nM
GI50 [13]: 16700 nM
GI50 ([3]; read-out: GI50 range, melanoma): 1570 to 2340 nM
GI50 [3, 34]: 1730 nM
GI50 [6, 40]: 1590 to 2960 nM
GI50 [6, 35]: 1910 nM
GI50 [21, 41]: 490 to 1750 nM
GI50 [21, 42]: 1350 nM
GI50 [7, 36]: 1250 to 2170 nM
GI50 [7, 37]: 1620 nM
GI50 [8, 38]: 1230 to 2030 nM
GI50 [8, 39]: 1590 nM
GI50 [26]: 1600 nM
Structure (SMILES): CCCCCCCCCCCCCCCCCCOc1ccccc1CC(=O)OCC[N+](C)(C)C.[I-] [Compound 6]
BAX level [10]: dose-dependent upregulation of BAX
fold increase compared to the potency of edelfosine, ovarian cancer ([2]; from average GI50): 9.5 fold
CDK8 protein level [11]: no dose-dependent inhibition
counts of cells in G0/G1 phase [12]: increased dose-dependently
counts of cells in the S and G2/M phases [12]: decreased in a dose-dependent pattern
selectivity index, average [14]: 10.31
selectivity index, range [14]: 7.70–13.36
CDK2 protein level [15]: dose-dependent inhibition
apoptosis induction (early apoptosis population) [16]: increase in the portion of cells that entered the early apoptosis state
necrosis [16]: no significant necrosis
number of cell lines out of 58 inhibited by more than 50% [4]: 50
number of cell lines out of 58 inhibited by more than 100% [4]: 9
formation of phospho-Rb (p-Rb) [17]: inhibited dose-dependently
CDK6 protein level [18]: dose-dependent inhibition
inhibition at 10 µM [19]: 33.5%
average fold increase compared to the potency of edelfosine, colon cancer ([6]; from average GI50): 4 fold
caspase 8 cleavage [20]: cleavage of caspase 8
average fold increase compared to the potency of edelfosine, renal cancer ([21]; from average GI50): 18.5 fold
inhibition at 10 µM ([7]; Homo sapiens, read-out: % growth inhibition (range) against H460, A549, HOP62, HOP92, and H522 cell lines, 10 µM): 88.5 to 114%
average fold increase compared to the potency of edelfosine, NSCLC ([7]; from average GI50): 15.5 fold
CDK4 protein level [22]: dose-dependent inhibition
CDK1 protein level [23]: no dose-dependent inhibition
cyclin D1 protein level [24]: dose-dependent inhibition
PARP cleavage [25]: dose-dependent PARP cleavage
fold increase compared to the potency of edelfosine, prostate cancer ([26]; from average GI50): 33.5 fold
CDK7 protein level [27]: no dose-dependent inhibition
